In ChEMBL document CHEMBL4311941, “Development of Multifunctional Histone Deacetylase 6 Degraders with Potent Antimyeloma Activity” (J Med Chem, 2019):
The source made the active and inactive calls. No cut-off for these calls is given here.

How the values were obtained:
[1] = molecular target: T1, Protein cereblon/Protein deacetylase HDAC6 (Homo sapiens, UniProt Q9UBN7+Q96SW2); test: Protac activity at CRBN/HDAC6 in human MM1S cells assessed as HDAC6 degradation at 10 to 100 nM measured after 6 hrs by Western blot analysis; type: cell-based
Target sequence in this assay (Q96SW2 whole entry, looked up): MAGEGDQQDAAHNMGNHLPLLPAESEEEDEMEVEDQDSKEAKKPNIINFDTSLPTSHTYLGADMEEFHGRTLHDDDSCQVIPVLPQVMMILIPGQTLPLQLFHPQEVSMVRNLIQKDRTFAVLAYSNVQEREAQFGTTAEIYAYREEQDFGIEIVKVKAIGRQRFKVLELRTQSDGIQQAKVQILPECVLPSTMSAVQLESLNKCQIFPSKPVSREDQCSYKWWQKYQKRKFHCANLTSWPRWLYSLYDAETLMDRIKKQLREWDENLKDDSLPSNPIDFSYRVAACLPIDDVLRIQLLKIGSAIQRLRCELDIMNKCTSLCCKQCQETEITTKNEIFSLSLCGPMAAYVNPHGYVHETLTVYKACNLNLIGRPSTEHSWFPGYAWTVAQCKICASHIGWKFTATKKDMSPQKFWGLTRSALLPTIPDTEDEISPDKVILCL
Target sequence in this assay (Q9UBN7 whole entry, looked up): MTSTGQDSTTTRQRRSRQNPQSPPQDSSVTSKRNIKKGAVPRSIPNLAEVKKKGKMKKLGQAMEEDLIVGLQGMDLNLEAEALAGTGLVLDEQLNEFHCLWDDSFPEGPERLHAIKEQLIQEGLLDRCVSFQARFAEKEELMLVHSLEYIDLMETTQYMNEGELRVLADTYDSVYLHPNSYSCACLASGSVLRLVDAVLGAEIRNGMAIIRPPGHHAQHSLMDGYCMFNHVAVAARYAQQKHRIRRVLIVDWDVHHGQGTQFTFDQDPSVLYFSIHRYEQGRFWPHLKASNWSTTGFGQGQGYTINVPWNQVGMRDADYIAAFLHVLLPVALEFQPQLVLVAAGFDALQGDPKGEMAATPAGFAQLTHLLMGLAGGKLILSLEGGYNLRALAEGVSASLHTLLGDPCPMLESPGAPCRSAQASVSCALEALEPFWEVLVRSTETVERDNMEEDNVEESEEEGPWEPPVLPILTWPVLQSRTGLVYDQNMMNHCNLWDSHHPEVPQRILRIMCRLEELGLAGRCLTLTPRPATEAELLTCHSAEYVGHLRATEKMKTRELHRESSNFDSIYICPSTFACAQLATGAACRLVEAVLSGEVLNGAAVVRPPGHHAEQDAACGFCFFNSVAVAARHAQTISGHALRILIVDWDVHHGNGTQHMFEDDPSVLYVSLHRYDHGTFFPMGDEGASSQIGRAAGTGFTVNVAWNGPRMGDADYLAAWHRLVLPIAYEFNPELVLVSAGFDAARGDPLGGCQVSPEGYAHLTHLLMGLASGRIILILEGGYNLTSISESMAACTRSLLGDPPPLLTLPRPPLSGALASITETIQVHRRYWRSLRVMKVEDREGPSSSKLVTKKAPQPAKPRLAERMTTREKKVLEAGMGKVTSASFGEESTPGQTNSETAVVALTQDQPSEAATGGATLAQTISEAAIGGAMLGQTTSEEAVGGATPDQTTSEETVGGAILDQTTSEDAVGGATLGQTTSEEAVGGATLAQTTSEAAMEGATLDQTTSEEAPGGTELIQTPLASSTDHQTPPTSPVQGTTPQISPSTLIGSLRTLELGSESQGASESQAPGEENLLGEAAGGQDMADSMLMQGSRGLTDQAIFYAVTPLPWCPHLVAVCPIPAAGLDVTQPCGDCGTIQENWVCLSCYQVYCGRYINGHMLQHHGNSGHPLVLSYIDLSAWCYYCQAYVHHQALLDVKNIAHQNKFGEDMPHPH

[2] = molecular target: T1, Protein cereblon/Protein deacetylase HDAC6; test: Protac activity at CRBN/HDAC6 in human MM1S cells assessed as HDAC6 degradation measured after 6 hrs by ELISA; type: cell-based
Outline: (§1)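 In-cell ELISA: MM1S cells (5 × 10^4 per well) seeded overnight, treated 6 h (dosed as 5× medium; 0.1 nM–1 μM or 10/100 nM). Fixed in 8% formaldehyde/TBS, permeabilized with 0.1% Triton X, peroxidase quenched with 1% H2O2, blocked in 5% BSA. Anti-HDAC6 rabbit mAb (1:1000, 2 h) then HRP secondary; TMB read as OD450 − OD570. Background wells lacked primary antibody. Signal normalized to Janus Green and to DMSO wells, n = 3. DC50/Dmax from three-parameter fit.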
Target sequence in this assay (Q9UBN7 whole entry): as the sequence (Q9UBN7 whole entry, looked up) above
Target sequence in this assay (Q96SW2 whole entry): as the sequence (Q96SW2 whole entry, looked up) above

[3] = molecular target: T1, Protein cereblon/Protein deacetylase HDAC6; test: Protac activity at CRBN/HDAC6 in human MM1S cells assessed as HDAC6 degradation measured after 6 hrs by ELISA relative to control; type: cell-based; outline: as §1
Target sequence in this assay (Q96SW2 whole entry, looked up): as above
Target sequence in this assay (Q9UBN7 whole entry, looked up): as the sequence (Q9UBN7 whole entry, looked up) above

[4] = tested on: MM1.S; test: Antiproliferative activity against human MM1S cells assessed as reduction in cell viability at 1 uM measured after 72 hrs by resazurin dye based assay; type: functional
[5] = molecular target: T1, Protein cereblon/Protein deacetylase HDAC6; test: Protac activity at CRBN/HDAC6 in human HepG2 cells assessed as HDAC6 degradation up to 1 uM incubated for 6 hrs by Western blot analysis; type: cell-based
Target sequence in this assay (Q96SW2 whole entry, looked up): as the sequence (Q96SW2 whole entry, looked up) above
Target sequence in this assay (Q9UBN7 whole entry, looked up): as the sequence (Q9UBN7 whole entry, looked up) above

[6] = tested on: MM1.S; test: Antiproliferative activity against human MM1S cells assessed as reduction in cell viability measured after 72 hrs by resazurin dye based assay relative to control; type: functional
Outline: (§2)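 MM1S cells seeded at 1 × 10^4 per well, left overnight, then given compound or DMSO vehicle (added as 5× dosing medium) for 72 h at 37 °C, 5% CO2. Resazurin added (10× solution, 1 mg/mL), then incubated overnight at 37 °C. OD read at 570 and 600 nm. Viability is relative to vehicle, n = 3. Curves fitted as [inhibitor] vs response (three parameters); test range 0.3 nM–3 μM.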

[7] = molecular target: T1, Protein cereblon/Protein deacetylase HDAC6; test: Protac activity at CRBN/HDAC6 in human MM1S cells assessed as HDAC6 degradation at 100 nM measured after 6 hrs by Western blot analysis; type: cell-based
Target sequence in this assay (Q96SW2 whole entry, looked up): as the sequence (Q96SW2 whole entry, looked up) above
Target sequence in this assay (Q9UBN7 whole entry, looked up): as the sequence (Q9UBN7 whole entry, looked up) above

[8] = tested on: MM1.S; test: Antiproliferative activity against human MM1S cells assessed as reduction in cell viability measured after 72 hrs by resazurin dye based assay; type: functional; outline: as §2

| Activity [1] | SMILES | Activity [4] | other results |
| --- | --- | --- | --- |
| Active | CCCCN(Cc1ccc(C(=O)NO)cc1)C(=O)Nc1ccc(OCCn2cc(CCCNc3cccc4c3C(=O)N(C3CCC(=O)NC3=O)C4=O)nn2)cc1 (configuration not stated) |  | DC50 [2]: 2.54 nM; %max [3]: 86.3% |
|  | Nc1cccc2c1C(=O)N(C1CCC(=O)NC1=O)C2=O (configuration not stated) | Active |  |
| Active | CCCCN(Cc1ccc(C(=O)NO)cc1)C(=O)Nc1ccc(OCCCCn2cc(CNc3ccc4c(c3)C(=O)N(C3CCC(=O)NC3=O)C4=O)nn2)cc1 (configuration not stated) |  | Activity [5]: Active |
|  | CCCCN(Cc1ccc(C(=O)OC)cc1)C(=O)Nc1ccc(OCCCCCn2cc(CNc3cccc4c3C(=O)N(C3CCC(=O)NC3=O)C4=O)nn2)cc1 (configuration not stated) | Active | Imax [6]: 44%; Activity [7]: inactive; EC50 [8]: 17.7 nM |
| Active | CCCCN(Cc1ccc(C(=O)NO)cc1)C(=O)Nc1ccc(OCCCCn2cc(CCNc3cccc4c3C(=O)N(C3CCC(=O)NC3=O)C4=O)nn2)cc1 (configuration not stated) |  |  |
| Active | CCCCN(Cc1ccc(C(=O)NO)cc1)C(=O)Nc1ccc(OCCCn2cc(CCCNc3ccc4c(c3)C(=O)N(C3CCC(=O)NC3=O)C4=O)nn2)cc1 (configuration not stated) |  |  |
| Active | O=C(CCCCCCC(=O)N/N=C/c1ccc(OCCOCCOCCn2cc(CNc3cccc4c3C(=O)N(C3CCC(=O)NC3=O)C4=O)nn2)cc1)NO (configuration not stated) | Active | DC50 [2]: 9.12 nM; %max [3]: 84.1% |
| Active | CCCCN(Cc1ccc(C(=O)NO)cc1)C(=O)Nc1ccc(OCCCCCn2cc(CNc3ccc4c(c3)C(=O)N(C3CCC(=O)NC3=O)C4=O)nn2)cc1 (configuration not stated) |  |  |
|  | CCCCN(Cc1ccc(C(=O)NO)cc1)C(=O)Nc1ccccc1 | inactive |  |
|  | CCCCN(Cc1ccc(C(=O)NO)cc1)C(=O)Nc1ccc(OCCCCCn2cc(CNc3cccc4c3C(=O)N(C3CCC(=O)N(C)C3=O)C4=O)nn2)cc1 (configuration not stated) | inactive | Activity [7]: inactive |
|  | CCCCN(Cc1ccc(C(=O)NO)cc1)C(=O)Nc1ccc(OCCn2cc(CNc3cccc4c3C(=O)N(C3CCC(=O)NC3=O)C4=O)nn2)cc1 (configuration not stated) |  | DC50 [2]: 3.41 nM; %max [3]: 88% |
